Measurements: ChEMBL document CHEMBL3046951, “Volatile constituents from the leaves of Callicarpa japonica Thunb. and their antibacterial activities” (2004)

Legend:
Assay type in all cases: functional
[1] = test system: Bacillus cereus; assay: Antimicrobial activity against Bacillus cereus ATCC 11778 assessed as growth inhibition rate at 215.04 mg/l after 72 hr by spectrophotometry; details: ATCC 11778, 72 h, read-out: GI
Procedure, shortened: (§1)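 Pure volatile compounds (purity >95%; one at 90%) were tested against B. cereus ATCC 11778. The strain was grown at 30 °C in nutrient broth for 24 h, then subcultured for 18 h. Optical density was read in a Bioscreen C every 24 h for 72 h, with 10% Tween 80 as the control.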

[2] = test system: Bacillus cereus; assay: Antimicrobial activity against Bacillus cereus ATCC 11778 assessed as growth inhibition rate at 107.52 mg/l after 72 hr by spectrophotometry; details: ATCC 11778, 72 h, read-out: GI; procedure, shortened: as §1
[3] = test system: Salmonella typhimurium; assay: Antimicrobial activity against Salmonella enterica subsp. enterica serovar Typhimurium ATCC 14028 assessed as growth inhibition rate at 107.52 mg/l after 72 hr by spectrophotometry; details: ATCC 14028, 72 h, read-out: GI
Procedure, shortened: (§2)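 Salmonella Typhimurium ATCC 14028 grown in nutrient broth at 30 °C, precultured 24 h, then subcultured 1:100 for 18 h before testing. Single volatile compounds (>95% pure) were added. OD was read every 24 h over 72 h in a Bioscreen C, with 10% Tween 80 as the comparison control.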

[4] = test system: Salmonella typhimurium; assay: Antimicrobial activity against Salmonella enterica subsp. enterica serovar Typhimurium ATCC 14028 assessed as growth inhibition rate at 215.04 mg/l after 72 hr by spectrophotometry; details: ATCC 14028, 72 h, read-out: GI; procedure, shortened: as §2
[5] = test system: Salmonella typhimurium; assay: Antimicrobial activity against Salmonella enterica subsp. enterica serovar Typhimurium ATCC 14028 assessed as growth inhibition rate at 61.12 mg/l after 72 hr by spectrophotometry; details: ATCC 14028, 72 h, read-out: GI
[6] = test system: Salmonella typhimurium; assay: Antimicrobial activity against Salmonella enterica subsp. enterica serovar Typhimurium ATCC 14028 assessed as growth inhibition rate at 43 mg/l after 72 hr by spectrophotometry; details: ATCC 14028, 72 h, read-out: GI; procedure, shortened: as §2
[7] = test system: Salmonella typhimurium; assay: Antimicrobial activity against Salmonella enterica subsp. enterica serovar Typhimurium ATCC 14028 assessed as growth inhibition rate at 21.52 mg/l after 72 hr by spectrophotometry; details: ATCC 14028, 72 h, read-out: GI; procedure, shortened: as §2
[8] = test system: Vibrio parahaemolyticus; assay: Antimicrobial activity against Vibrio parahaemolyticus ATCC 33844 assessed as growth inhibition rate at 6.12 mg/l after 72 hr by spectrophotometry; details: ATCC 33844, 72 h, read-out: GI
[9] = test system: Escherichia coli; assay: Antimicrobial activity against Escherichia coli O157:H7 ATCC 43894 assessed as growth inhibition rate at 215.04 mg/l after 72 hr by spectrophotometry; details: O157:H7 ATCC 43894, 72 h, read-out: GI
[10] = test system: Escherichia coli; assay: Antimicrobial activity against Escherichia coli O157:H7 ATCC 43894 assessed as growth inhibition rate at 107.52 mg/l after 72 hr by spectrophotometry; details: O157:H7 ATCC 43894, 72 h, read-out: GI
[11] = test system: Escherichia coli; assay: Antimicrobial activity against Escherichia coli O157:H7 ATCC 43894 assessed as growth inhibition rate at 61.12 mg/l after 72 hr by spectrophotometry; details: O157:H7 ATCC 43894, 72 h, read-out: GI
Procedure, shortened: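 Authentic volatiles (>95% purity; 2,4-heptadienal 90%) tested against 18 h subcultures. Growth media: E. coli O157:H7 and S. aureus in tryptic soy broth at 37 °C; L. monocytogenes in tryptic soy broth at 30 °C; V. parahaemolyticus in tryptic soy broth + 3% NaCl at 37 °C; S. typhimurium in nutrient broth at 30 °C. Bioscreen C OD every 24 h for 72 h versus 10% Tween 80 control.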

[12] = test system: Escherichia coli; assay: Antimicrobial activity against Escherichia coli O157:H7 ATCC 43894 assessed as growth inhibition rate at 43 mg/l after 72 hr by spectrophotometry; details: O157:H7 ATCC 43894, 72 h, read-out: GI
[13] = test system: Staphylococcus aureus; assay: Antimicrobial activity against Staphylococcus aureus ATCC 25923 assessed as growth inhibition rate at 247 mg/l after 72 hr by spectrophotometry; details: ATCC 25923, 72 h, read-out: GI
[14] = test system: Escherichia coli; assay: Antimicrobial activity against Escherichia coli O157:H7 ATCC 43894 assessed as growth inhibition rate at 21.52 mg/l after 72 hr by spectrophotometry; details: O157:H7 ATCC 43894, 72 h, read-out: GI
[15] = test system: Staphylococcus aureus; assay: Antimicrobial activity against Staphylococcus aureus ATCC 25923 assessed as growth inhibition rate at 61.12 mg/l after 72 hr by spectrophotometry; details: ATCC 25923, 72 h, read-out: GI
[16] = test system: Staphylococcus aureus; assay: Antimicrobial activity against Staphylococcus aureus ATCC 25923 assessed as growth inhibition rate at 43 mg/l after 72 hr by spectrophotometry; details: ATCC 25923, 72 h, read-out: GI
[17] = test system: Vibrio parahaemolyticus; assay: Antimicrobial activity against Vibrio parahaemolyticus ATCC 33844 assessed as growth inhibition rate at 247 mg/l after 72 hr by spectrophotometry; details: ATCC 33844, 72 h, read-out: GI
[18] = test system: Bacillus cereus; assay: Antimicrobial activity against Bacillus cereus ATCC 11778 assessed as growth inhibition rate at 21.52 mg/l after 72 hr by spectrophotometry; details: ATCC 11778, 72 h, read-out: GI; procedure, shortened: as §1
[19] = test system: Bacillus cereus; assay: Antimicrobial activity against Bacillus cereus ATCC 11778 assessed as growth inhibition rate at 6.12 mg/l after 72 hr by spectrophotometry; details: ATCC 11778, 72 h, read-out: GI; procedure, shortened: as §1
[20] = test system: Salmonella typhimurium; assay: Antimicrobial activity against Salmonella enterica subsp. enterica serovar Typhimurium ATCC 14028 assessed as growth inhibition rate at 247 mg/l after 72 hr by spectrophotometry; details: ATCC 14028, 72 h, read-out: GI; procedure, shortened: as §2
[21] = test system: Listeria monocytogenes; assay: Antimicrobial activity against Listeria monocytogenes ATCC 19111 assessed as growth inhibition rate at 215.04 mg/l after 72 hr by spectrophotometry; details: ATCC 19111, 72 h, read-out: GI
Procedure, shortened: (§3)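 L. monocytogenes was grown at 30 °C in tryptic soy broth, subcultured for 18 h, and exposed to pure volatile compounds (>95% purity). Growth was followed by Bioscreen C optical density every 24 h for 72 h against a 10% Tween 80 control.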

[22] = test system: Listeria monocytogenes; assay: Antimicrobial activity against Listeria monocytogenes ATCC 19111 assessed as growth inhibition rate at 107.52 mg/l after 72 hr by spectrophotometry; details: ATCC 19111, 72 h, read-out: GI; procedure, shortened: as §3
[23] = test system: Listeria monocytogenes; assay: Antimicrobial activity against Listeria monocytogenes ATCC 19111 assessed as growth inhibition rate at 61.12 mg/l after 72 hr by spectrophotometry; details: ATCC 19111, 72 h, read-out: GI; procedure, shortened: as §3
[24] = test system: Staphylococcus aureus; assay: Antimicrobial activity against Staphylococcus aureus ATCC 25923 assessed as growth inhibition rate at 21.52 mg/l after 72 hr by spectrophotometry; details: ATCC 25923, 72 h, read-out: GI
[25] = test system: Staphylococcus aureus; assay: Antimicrobial activity against Staphylococcus aureus ATCC 25923 assessed as growth inhibition rate at 6.12 mg/l after 72 hr by spectrophotometry; details: ATCC 25923, 72 h, read-out: GI
[26] = test system: Vibrio parahaemolyticus; assay: Antimicrobial activity against Vibrio parahaemolyticus ATCC 33844 assessed as growth inhibition rate at 107.52 mg/l after 72 hr by spectrophotometry; details: ATCC 33844, 72 h, read-out: GI
[27] = test system: Vibrio parahaemolyticus; assay: Antimicrobial activity against Vibrio parahaemolyticus ATCC 33844 assessed as growth inhibition rate at 43 mg/l after 72 hr by spectrophotometry; details: ATCC 33844, 72 h, read-out: GI
[28] = test system: Vibrio parahaemolyticus; assay: Antimicrobial activity against Vibrio parahaemolyticus ATCC 33844 assessed as growth inhibition rate at 61.12 mg/l after 72 hr by spectrophotometry; details: ATCC 33844, 72 h, read-out: GI
[29] = test system: Listeria monocytogenes; assay: Antimicrobial activity against Listeria monocytogenes ATCC 19111 assessed as growth inhibition rate at 43 mg/l after 72 hr by spectrophotometry; details: ATCC 19111, 72 h, read-out: GI; procedure, shortened: as §3
[30] = test system: Listeria monocytogenes; assay: Antimicrobial activity against Listeria monocytogenes ATCC 19111 assessed as growth inhibition rate at 21.52 mg/l after 72 hr by spectrophotometry; details: ATCC 19111, 72 h, read-out: GI; procedure, shortened: as §3
[31] = test system: Listeria monocytogenes; assay: Antimicrobial activity against Listeria monocytogenes ATCC 19111 assessed as growth inhibition rate at 6.12 mg/l after 72 hr by spectrophotometry; details: ATCC 19111, 72 h, read-out: GI; procedure, shortened: as §3

## CCC/C=C/C=O
[1]
  inhibition of growth at 215.04 µg/mL: 100%
[2]
  inhibition of growth at 107.52 µg/mL: 100%
[3]
  inhibition of growth at 107.52 µg/mL: 98.9%
[4]
  inhibition of growth at 215.04 µg/mL: 99.4%
[5]
  inhibition of growth at 61.12 µg/mL: 98.5%
[6]
  inhibition of growth at 43 µg/mL: 83.4%
[7]
  inhibition of growth at 21.52 µg/mL: 63%
[8]
  inhibition of growth at 6.12 µg/mL: 84.7%
[9]
  inhibition of growth at 215.04 µg/mL: 97.3%
[10]
  inhibition of growth at 107.52 µg/mL: 89.9%
[11]
  inhibition of growth at 61.12 µg/mL: 47.5%
[12]
  inhibition of growth at 43 µg/mL: 25.5%
[13]
  inhibition of growth at 247 µg/mL: 100%
[14]
  inhibition of growth at 21.52 µg/mL: 8.2%
[15]
  inhibition of growth at 61.12 µg/mL: 72.6%
[16]
  inhibition of growth at 43 µg/mL: 44.3%
[17]
  inhibition of growth at 247 µg/mL: 100%
[18]
  inhibition of growth at 21.52 µg/mL: 91.3%
[19]
  inhibition of growth at 6.12 µg/mL: 90.5%
[20]
  inhibition of growth at 247 µg/mL: 98.7%
[21]
  inhibition of growth at 215.04 µg/mL: 99.8%
[22]
  inhibition of growth at 107.52 µg/mL: 99.4%
[23]
  inhibition of growth at 61.12 µg/mL: 81.2%
[24]
  inhibition of growth at 21.52 µg/mL: 28.7%
[25]
  inhibition of growth at 6.12 µg/mL: 29.2%
[26]
  inhibition of growth at 107.52 µg/mL: 99.8%
[27]
  inhibition of growth at 43 µg/mL: 100%
[28]
  inhibition of growth at 61.12 µg/mL: 99.8%
[29]
  inhibition of growth at 43 µg/mL: 45.3%
[30]
  inhibition of growth at 21.52 µg/mL: 32%
[31]
  inhibition of growth at 6.12 µg/mL: 31%
